The target in one data set is Rab7. Conditions: nucleotide free system ref 11; cited from earlier work.
Data set [1] deals with T1, GST-Rab7 (Canis lupus familiaris, UniProt P18067). It counts as binding, canine. Particulars: for maximal binding Bmax: GST-Rab7, 1 mM MgCl2. In short, it runs like this: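 Canine GST-Rab7 from E. coli, glutathione-purified, loaded at 1 µM onto glutathione beads (4°C, overnight, HPS buffer, 1 mM DTT). 10^4 beads incubated 2 h at 4°C with 0–2 µM BODIPY FL GTP, GDP or GTP-γ-NH in 1 mM EDTA or 1 mM MgCl2. Diluted ≥10-fold and read by flow cytometry. Fluorescein calibration beads gave BODIPY/bead. Bmax and Kd from hyperbolic fit.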
T1 sequence (P18067 whole entry): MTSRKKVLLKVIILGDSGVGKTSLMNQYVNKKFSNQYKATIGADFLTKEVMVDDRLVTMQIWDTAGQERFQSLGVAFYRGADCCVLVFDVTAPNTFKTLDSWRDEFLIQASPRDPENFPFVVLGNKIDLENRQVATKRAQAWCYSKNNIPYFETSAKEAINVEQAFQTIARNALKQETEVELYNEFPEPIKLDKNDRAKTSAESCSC

For data set [2], the target named is T1, GST-Rab7. The format is binding, canine. Particulars: competition with 100 nM BODIPY FL GTP, 1 mM EDTA buffer. Summed up:
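Canine Rab7 GST fusion expressed in BL21(DE3) E. coli and glutathione-affinity purified. 1 µM protein loaded overnight at 4°C onto glutathione Superdex beads in HPS buffer (HEPES pH 7.5, KCl, NaCl, dodecyl maltoside) with 1 mM DTT, then washed. 10^4 beads incubated 2 h at 4°C with 100 nM BODIPY FL GTP plus unlabeled GDP or GTP-γ-S. Read by flow cytometry; fitted EC50 converted to Ki.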

In data set [3] the target is T1, GST-Rab7. The data set is described as follows: Kinetic assays. It counts as binding, canine. Conditions: for koff: GST-Rab7, 1 mM EDTA buffer.
The target of a further data set is GST-RhoA (Homo sapiens, UniProt P61586). The format is binding. Particulars: for maximal binding Bmax: 1 mM MgCl2; for Bmax / Kd: 1 mM MgCl2 buffer. Summed up: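 GST-RhoA purified from E. coli. Loaded at 1 µM overnight at 4°C onto glutathione beads in HPS buffer with 1 mM DTT and 1 mM MgCl2, then washed twice. 10^4 beads incubated 2 h at 4°C with 0–2 µM BODIPY FL GTP or GTP-γ-NH in 1 mM MgCl2. Diluted ≥10-fold and read by flow cytometry. Signal calibrated to BODIPY/bead with fluorescein beads. Bmax and Kd from hyperbolic fit.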
Chain of GST-RhoA (P61586 whole entry): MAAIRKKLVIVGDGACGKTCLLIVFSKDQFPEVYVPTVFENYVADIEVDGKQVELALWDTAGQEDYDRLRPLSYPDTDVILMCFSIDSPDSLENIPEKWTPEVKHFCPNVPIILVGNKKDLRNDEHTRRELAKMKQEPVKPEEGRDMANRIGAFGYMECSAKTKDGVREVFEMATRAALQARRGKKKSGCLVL

Setting [4] is: GST-Rab7, 1 mM EDTA buffer, 2 h at 4°C.

“Also recorded” adds a separate entry of the source. Read-outs that look alike come from different tables or passages of the source.

Usually Kd stands for the equilibrium constant for the complex coming apart. Turning to methylanthraniloyl (mant) GTP, the Kd at Rab7 is 6 nM.
The Ki is the equilibrium dissociation constant of an inhibitor or competing ligand from its target. Higher therefore signals weaker binding. As for `Nc1nc2c(ncn2[C@@H]2O[C@H](COP(=O)(O)OP(=O)(O)O)[C@@H](O)[C@H]2O)c(=O)[nH]1` [GDP], the “higher affinity of Rab7 for GDP relative to GTP” value on GST-Rab7 [1] (GST-Rab7) came out at 3 fold. On GST-Rab7 [2], this compound returned a Ki of 13 ± 5 nM. Besides, the “slower dissociation rate of GDP” value at GST-Rab7 [3] (GST-Rab7, relative to GTP) is listed as 3 fold.
Consider BODIPY FL GTP-γ-NH amide, for which the “binding to GST-Rab7 (in words)” value on GST-Rab7 [1] (GST-Rab7) is recorded as “unique inability; also recorded: marked inability to bind”. In addition, at GST-Rab7 [1], the “maximal binding Bmax” value is listed as 60 × 10^3 fluorophores/bead. Also, on GST-Rab7 [1] (GST-Rab7, 1 mM MgCl2 buffer), the Bmax is on record as 60 ± 5 10^3 BODIPY/bead and the affinity, expressed as Kd, was 70 ± 20 nM. In addition, the “lower binding affinity relative to BODIPY FL GTP” value on GST-Rab7 [1] (GST-Rab7, with Mg^2+) is reported as 90%. Further, at GST-RhoA, the “maximal binding Bmax” value was 710 × 10^3 fluorophores/bead; the Bmax was 710 ± 15 10^3 BODIPY/bead; the affinity, expressed as Kd, was 95 ± 10 nM.
The compound `Nc1nc2c(ncn2[C@@H]2O[C@H](COP(=O)(O)OP(=O)(O)OP(O)(O)=S)[C@@H](O)[C@H]2O)c(=O)[nH]1` [GTP-γ-S] displayed a Ki on GST-Rab7 [2] of 40 ± 10 nM.
In the case of “BODIPY FL GTP 2’-(or-3’)-O-(N-(2-aminoethyl)urethane”, the “decrease in affinity in the absence of Mg^2+” value on GST-Rab7 [1] (GST-Rab7) is listed as 8 fold. The maximal binding at GST-Rab7 [1] (GST-Rab7, 1 mM EDTA) is listed as 1600 × 10^3 fluorophores/bead. Also, the Bmax at GST-Rab7 [1] (GST-Rab7, 1 mM EDTA buffer) is recorded as 1600 ± 400 10^3 BODIPY/bead; at GST-Rab7 [1] (GST-Rab7, 1 mM MgCl2 buffer) it was 650 ± 10 10^3 BODIPY/bead; at GST-RhoA it was 700 ± 20 10^3 BODIPY/bead. Besides, the Kd on GST-Rab7 [1] (setting [4]) was found to be 150 ± 62 nM; on GST-Rab7 [1] (GST-Rab7, 1 mM MgCl2 buffer) it was 20 ± 5 nM; at GST-RhoA, 80 ± 10 nM. Also, the figures for the “maximal binding Bmax” value on GST-Rab7 [1] and on GST-RhoA were 650 × 10^3 fluorophores/bead and 700 × 10^3 fluorophores/bead, respectively. Further, the “faster dissociation of GTP compared to GDP” value at GST-Rab7 [3] (GST-Rab7) was found to be 3 fold. Further, the koff at GST-Rab7 [3] was 7.0 ±3.0 × 10^−3 sec^−1. Moreover, the “t1/2 (observed on-rate half-time)” value at GST-Rab7 [3] (GST-Rab7, 1 mM EDTA, 50-500 nM BODIPY FL GTP) was 11.1 ± 0.6 min. In addition, the “dissociation rate faster in the absence of Mg^2+ relative to Mg^2+ present” value on GST-Rab7 [3] (GST-Rab7, competed by excess unlabeled nucleotide) was 7 times. Moreover, the “koff Mg^2+” value on GST-Rab7 [3] (GST-Rab7, with Mg^2+) was 0.0013 s⁻¹.
Take “BODIPY FL GDP 2′-(or-3′)-O-(N-(2-aminoethyl)urethane)”: on GST-Rab7 [1] (GST-Rab7), the “higher affinity of Rab7 for GDP relative to GTP” value amounted to 3 fold. For the same compound, the Bmax on GST-Rab7 [1] (GST-Rab7, 1 mM EDTA buffer) is recorded as 2000 ± 400 10^3 BODIPY/bead. At GST-Rab7 [1] (setting [4]), this compound came in with a Kd of 54 ± 15 nM. For the same compound, on GST-Rab7 [3], the koff is given as 2.3 ± 1.5 × 10^−3 sec^−1.

Source of the values: publication PMC2633595 (Analytical biochemistry, 2008).
